Test results as given in ChEMBL document CHEMBL1124982, “Chemistry and structure-activity relationships of C-17 unsaturated 18-cycloalkyl and cycloalkenyl analogues of enisoprost. Identification of a promising new antiulcer prostaglandin” (1990).

Assays:
Canis familiaris = test: Tested for gastric antisecretory activity in dogs by intrapouch administration; assay type: functional; settings: Canis lupus familiaris, Stomach
Procedure, shortened: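 Adult female beagles (6–11 kg) with Pavlov pouches; after a 30-min basal collection, drug given into the pouch via Thomas cannula in pH 7.4 isoosmotic phosphate buffer with up to 20% ethanol. Fed 10–12 oz canned food 30 min later. Gastric juice collected at 30-min intervals for 4 h; acid output = volume × acidity. Percent reduction from control over 2–5 doses, 2–7 dogs/dose. ED50 by linear regression, 95% limits by Fieller's method.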

Rattus norvegicus = test: Tested for diarrheal side effects in rats by intragastric administration; assay type: functional; settings: po
Procedure, shortened: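 Adult male Charles River rats (210–230 g), individually housed, fasted 24 h with water ad libitum. Logarithmically graded prostaglandin doses given orally, N = 6–12 per group. Diarrhea scored all-or-none for 8 h after dosing. ED50 and 95% confidence intervals by logistic regression.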

COC(=O)CC/C=C\CC[C@H]1C(=O)C[C@@H](O)[C@@H]1/C=C/C[C@@](C)(O)/C=C/C1=CCCCC1
ED50 (Canis familiaris): 0.3 µg/kg
ED50 (Rattus norvegicus): > 3.16 mg/kg

COC(=O)CC/C=C\CC[C@H]1C(=O)C[C@@H](O)[C@@H]1/C=C/C[C@@](C)(O)C#CC1=CCCC1
ED50 (Canis familiaris): 2.8 µg/kg
ED50 (Rattus norvegicus): > 3.16 mg/kg

COC(=O)CC/C=C\CC[C@H]1C(=O)C[C@@H](O)[C@@H]1/C=C/C[C@@](C)(O)/C=C/C1=CCCC1
ED50 (Canis familiaris): 0.02 µg/kg
ED50 (Rattus norvegicus): > 3.16 mg/kg

COC(=O)CC/C=C\CC[C@H]1C(=O)C[C@@H](O)[C@@H]1/C=C/C[C@@](C)(O)/C=C/C1CC1
ED50 (Canis familiaris): 0.1 µg/kg
ED50 (Rattus norvegicus): 0.402 mg/kg

COC(=O)CC/C=C\CC[C@H]1C(=O)C[C@@H](O)[C@@H]1/C=C/CC(C)(O)CCC1=CCCC1 (stereo partly specified)
ED50 (Canis familiaris): 0.1 µg/kg
ED50 (Rattus norvegicus): 1.18 mg/kg

COC(=O)CC/C=C\CC[C@H]1C(=O)C[C@@H](O)[C@@H]1/C=C/C[C@@](C)(O)/C=C/C1CCC1
ED50 (Canis familiaris): 0.05 µg/kg
ED50 (Rattus norvegicus): 0.53 mg/kg

COC(=O)CC/C=C\CC[C@H]1C(=O)C[C@@H](O)[C@@H]1/C=C/C[C@@](C)(O)/C=C/C1(C)CC1
ED50 (Canis familiaris): 0.02 µg/kg
ED50 (Rattus norvegicus): 1.34 mg/kg

COC(=O)CC/C=C\CC[C@H]1C(=O)C[C@@H](O)[C@@H]1/C=C/C[C@@](C)(O)/C=C/C1CCCC1
ED50 (Canis familiaris): 0.3 µg/kg
ED50 (Rattus norvegicus): 1.95 mg/kg
